Test results: publication PMC5615155 (Toxicology Reports, 2017)
Where “and” joins values, the source holds several entries; their conditions need not be identical. Equal values may be shown once. Entries after “also recorded” stand apart in the source; their conditions may differ.

Tests used:
CYP1A2 = molecular target: T1, CYP1A2 (Homo sapiens, UniProt P05177); test: CYP inhibition, spectrofluorimetric; type: biochemical; conditions: recombinant human CYP1A2 expressed in insect Sf9 cells
T1 sequence (P05177 1-516): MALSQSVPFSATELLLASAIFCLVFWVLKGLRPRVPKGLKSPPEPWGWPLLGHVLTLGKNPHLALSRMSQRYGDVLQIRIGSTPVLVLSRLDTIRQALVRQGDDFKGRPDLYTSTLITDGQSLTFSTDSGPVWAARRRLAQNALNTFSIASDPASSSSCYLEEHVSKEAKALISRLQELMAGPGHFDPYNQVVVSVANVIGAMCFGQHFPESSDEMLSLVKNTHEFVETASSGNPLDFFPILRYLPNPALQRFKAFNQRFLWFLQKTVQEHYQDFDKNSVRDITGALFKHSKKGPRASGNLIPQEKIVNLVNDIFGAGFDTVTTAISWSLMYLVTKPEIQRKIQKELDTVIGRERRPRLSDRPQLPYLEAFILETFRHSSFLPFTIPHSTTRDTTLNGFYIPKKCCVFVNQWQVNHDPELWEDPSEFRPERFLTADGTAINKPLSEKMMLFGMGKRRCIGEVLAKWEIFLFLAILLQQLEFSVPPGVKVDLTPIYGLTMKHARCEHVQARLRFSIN
Outline: (§1)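 Inhibition was assayed with recombinant human CYP isoforms expressed in insect Sf9 cells. Turnover of spectrofluorimetric substrates was read by fluorescence. Test compound was tested at a single concentration of 10 μM.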

CYP2D6 = CYP2D6 (Homo sapiens, UniProt P10635); test: CYP inhibition, spectrofluorimetric; type: biochemical; conditions: recombinant human CYP2D6 expressed in insect Sf9 cells
Chain of CYP2D6 (P10635 whole entry): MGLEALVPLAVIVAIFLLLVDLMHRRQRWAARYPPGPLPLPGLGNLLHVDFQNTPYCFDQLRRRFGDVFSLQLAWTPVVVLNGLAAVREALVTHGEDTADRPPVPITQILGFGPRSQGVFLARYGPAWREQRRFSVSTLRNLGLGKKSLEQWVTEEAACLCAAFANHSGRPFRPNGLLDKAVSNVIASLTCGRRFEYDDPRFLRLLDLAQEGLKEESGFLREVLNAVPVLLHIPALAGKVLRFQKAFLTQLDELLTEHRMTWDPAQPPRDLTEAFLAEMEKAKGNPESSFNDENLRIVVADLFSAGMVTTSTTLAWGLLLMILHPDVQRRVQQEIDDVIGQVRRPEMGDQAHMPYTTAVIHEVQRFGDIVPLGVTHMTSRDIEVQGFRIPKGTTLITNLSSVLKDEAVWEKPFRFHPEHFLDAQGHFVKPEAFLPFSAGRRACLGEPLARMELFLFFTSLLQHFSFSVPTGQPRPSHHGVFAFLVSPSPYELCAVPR
Outline: as §1

[1] = in vitro microsomal metabolism; type: in vitro ADME, human; conditions: 10 μM, 0.5 mg/mL, +NADPH, 120 min
[2] = excretion in feces and urine; type: in vivo, Sprague-Dawley rats
[3] = system: human peripheral blood lymphocytes (HPBL); test: in vitro micronucleus test; type: cell-based
Outline: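 HPBL micronucleus test per OECD 487, GLP. Exposures: 4 h −S9, 4 h +S9 (Aroclor 1254-induced male rat liver), 24 h −S9. DMSO solvent; positive controls vinblastine (−S9) and cyclophosphamide (+S9). 4 h cultures were washed, then 20 h in cytochalasin B 6.0 μg/mL. Dose range from preliminary toxicity test (0.2–2000 μg/mL). Duplicate cultures: CBPI from ≥1000 cells; ≥2000 binucleated cells scored.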

[4] = cited from earlier work
[5] = dose range-finding developmental toxicity study; type: in vivo, Crl:CD(SD) rats
[6] = definitive developmental toxicity study; type: in vivo, Crl:CD(SD) rats
Outline: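 For the definitive developmental toxicity study, bred female Sprague-Dawley rats, 25/group, were given the sulfate salt of the test compound by oral gavage at 250, 500 or 1000 mg/kg bw/day, with a control group. Per litter, corpora lutea, implantation sites, pre- and post-implantation loss, live and dead fetuses, resorptions (early/late), fetal sex and fetal body weight were recorded.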

Cc1cc(C(=O)NC(C)(C)COc2cccc3c2C(N)=NS(=O)(=O)N3)cc(C)n1 [S2218, N-(1-((4-amino-2,2-dioxido-1H-benzo[c][1,2,6]thiadiazin-5-yl)oxy)-2-methylpropan-2-yl)-2,6-dimethylisonicotinamide]
inhibition at 10 μM (CYP1A2): ≤ 7%
inhibition at 10 μM (CYP2D6): ≤ 7%
% MS (EIC) peak area of parent relative to time 0 [1]: 98.4 ± 0.4%
% Recovery of S2218 ([2]; feces + urine, female, 0–72 h): 90.0% and 90.0 ± 7.5%
% Recovery of S2218 ([2]; feces + urine, male, 0–72 h): 82.1% and 82.1 ± 15.4%
% Recovery of S2218 ([2]; feces + urine, overall (M+F), 0–72 h): 86.07%
% Recovery of S2218 ([2]; feces, female, 0–24 h): 82.19% and 82.19 ± 10.89%
% Recovery of S2218 ([2]; feces, female, 0–72 h): 89.79% and 89.79 ± 7.63%
% Recovery of S2218 ([2]; feces, female, 24–48 h): 7.504 ± 6.517%
% Recovery of S2218 ([2]; feces, female, 48–72 h): 0.152 ± 0.062%
% Recovery of S2218 ([2]; feces, male, 0–24 h, S8069 10 mg/kg bw oral): 76.68% and 76.68 ± 13.82%
% Recovery of S2218 ([2]; feces, male, 0–72 h): 82.08% and 82.08 ± 15.35%
% Recovery of S2218 ([2]; feces, male, 24–48 h): 5.247 ± 4.432%
% Recovery of S2218 ([2]; feces, male, 48–72 h): 0.298 ± 0.225%
% Recovery of S2218 ([2]; urine, female, 0–24 h): 0.202 ± 0.216%
% Recovery of S2218 ([2]; urine, female, 0–72 h): 0.230% and 0.230 ± 0.252%
% Recovery of S2218 ([2]; urine, female, 24–48 h): 0.020 ± 0.027%
% Recovery of S2218 ([2]; urine, female, 48–72 h): 0.008 ± 0.010%
% Recovery of S2218 ([2]; urine, male, 0–24 h): 0.036 ± 0.025%
% Recovery of S2218 ([2]; urine, male, 0–72 h): 0.044% and 0.044 ± 0.022%
% Recovery of S2218 ([2]; urine, male, 24–48 h): 0.007 ± 0.004%
% Recovery of S2218 ([2]; urine, male, 48–72 h): 0.001 ± 0.001%
% Recovery of S2218 ([2]; urine, overall (M+F), 0–72 h): 0.137%
Micronucleus formation (in vitro), result ([3]; 250–1000 μg/mL, 24 h exposure, −S9): negative for the induction of micronuclei
Micronucleus formation (in vitro), result ([3]; 500–2000 μg/mL, 4 h exposure, ±S9): neither clastogenic nor aneugenic; also recorded: negative for the induction of micronuclei
cytotoxicity (55 ± 5% CBPI relative to vehicle control) ([3]; micronucleus assay, any dose, three treatment conditions): not observed
concentration with visible precipitate ([3]; non-activated 24 h exposure): ≥ 1000 µg/mL
concentration with visible precipitate ([3]; non-activated and S9-activated 4 h exposure): 2000 µg/mL
water solubility at low pH vs S6973 and S617 [4]: improved water solubility at low pH

Cc1cc(C(=O)NC(C)(C)COc2cccc3c2C(N)=NS(=O)(=O)N3)cc(C)n1.O=S(=O)(O)O [S8069]
external developmental malformations or variations in fetuses ([5]; 125–1000 mg/kg bw/day): No external developmental malformations or variations were observed
Findings ([5]; 125–1000 mg/kg bw/day oral gavage, GD 6–20): No maternal toxicity or effect on intrauterine growth up to 1000 mg/kg bw/day
Corpora Lutea ([6]; 250 mg/kg bw/d, Mean): 15.1
Dead Fetuses ([6]; 250 mg/kg bw/d, Mean): 0.0
Fetal Wt. ([6]; 250 mg/kg bw/d, Mean): 5.9 g
Fetuses, Sex F ([6]; 250 mg/kg bw/d, Mean): 7.2
Fetuses, Sex M ([6]; 250 mg/kg bw/d, Mean): 6.6
Implant. Sites ([6]; 250 mg/kg bw/d, Mean): 14.8
Post-Implant. Loss ([6]; 250 mg/kg bw/d, Mean): 1.0
Pre-Implant. Loss ([6]; 250 mg/kg bw/d, Mean): 0.4
Resorptions, Early ([6]; 250 mg/kg bw/d, Mean): 1.0
Resorptions, Late ([6]; 250 mg/kg bw/d, Mean): 0.0
Viable Fetuses ([6]; 250 mg/kg bw/d, Mean): 13.8
Corpora Lutea ([6]; 250 mg/kg bw/d, Total): 363
Dead Fetuses ([6]; 250 mg/kg bw/d, Total): 0
Fetuses, Sex F ([6]; 250 mg/kg bw/d, Total): 173
Fetuses, Sex M ([6]; 250 mg/kg bw/d, Total): 158
Implant. Sites ([6]; 250 mg/kg bw/d, Total): 354
Post-Implant. Loss ([6]; 250 mg/kg bw/d, Total): 23
Pre-Implant. Loss ([6]; 250 mg/kg bw/d, Total): 9
Resorptions, Early ([6]; 250 mg/kg bw/d, Total): 23
Resorptions, Late ([6]; 250 mg/kg bw/d, Total): 0
Viable Fetuses ([6]; 250 mg/kg bw/d, Total): 331
Corpora Lutea ([6]; 500 mg/kg bw/d, Mean): 16.1
Dead Fetuses ([6]; 500 mg/kg bw/d, Mean): 0.0
Fetal Wt. ([6]; 500 mg/kg bw/d, Mean): 5.6 g
Fetuses, Sex F ([6]; 500 mg/kg bw/d, Mean): 8.2
Fetuses, Sex M ([6]; 500 mg/kg bw/d, Mean): 6.6
Implant. Sites ([6]; 500 mg/kg bw/d, Mean): 15.4
Post-Implant. Loss ([6]; 500 mg/kg bw/d, Mean): 0.7
Pre-Implant. Loss ([6]; 500 mg/kg bw/d, Mean): 0.7
Resorptions, Early ([6]; 500 mg/kg bw/d, Mean): 0.7
Resorptions, Late ([6]; 500 mg/kg bw/d, Mean): 0.0
Viable Fetuses ([6]; 500 mg/kg bw/d, Mean): 14.7
Corpora Lutea ([6]; 500 mg/kg bw/d, Total): 370
Dead Fetuses ([6]; 500 mg/kg bw/d, Total): 0
Fetuses, Sex F ([6]; 500 mg/kg bw/d, Total): 188
Fetuses, Sex M ([6]; 500 mg/kg bw/d, Total): 151
Implant. Sites ([6]; 500 mg/kg bw/d, Total): 355
Post-Implant. Loss ([6]; 500 mg/kg bw/d, Total): 16
Pre-Implant. Loss ([6]; 500 mg/kg bw/d, Total): 15
Resorptions, Early ([6]; 500 mg/kg bw/d, Total): 16
Resorptions, Late ([6]; 500 mg/kg bw/d, Total): 0
Viable Fetuses ([6]; 500 mg/kg bw/d, Total): 339
malformations, fetuses (litters) ([6]; 500 mg/kg bw/day): 4(4)
skeletal malformations, fetuses (litters) ([6]; 500 mg/kg bw/day): 3(3)
visceral malformations, fetuses (litters) ([6]; 500 mg/kg bw/day): 3(3)
Corpora Lutea ([6]; 1000 mg/kg bw/d, Mean): 15.1
Dead Fetuses ([6]; 1000 mg/kg bw/d, Mean): 0.0
Fetal Wt. ([6]; 1000 mg/kg bw/d, Mean): 5.6 g
Fetuses, Sex F ([6]; 1000 mg/kg bw/d, Mean): 7.0
Fetuses, Sex M ([6]; 1000 mg/kg bw/d, Mean): 7.3
Implant. Sites ([6]; 1000 mg/kg bw/d, Mean): 14.6
Post-Implant. Loss ([6]; 1000 mg/kg bw/d, Mean): 0.3
Pre-Implant. Loss ([6]; 1000 mg/kg bw/d, Mean): 0.6
Resorptions, Early ([6]; 1000 mg/kg bw/d, Mean): 0.3
Resorptions, Late ([6]; 1000 mg/kg bw/d, Mean): 0.0
Viable Fetuses ([6]; 1000 mg/kg bw/d, Mean): 14.3
Corpora Lutea ([6]; 1000 mg/kg bw/d, Total): 348
Dead Fetuses ([6]; 1000 mg/kg bw/d, Total): 0
Fetuses, Sex F ([6]; 1000 mg/kg bw/d, Total): 160
Fetuses, Sex M ([6]; 1000 mg/kg bw/d, Total): 168
Implant. Sites ([6]; 1000 mg/kg bw/d, Total): 335
Post-Implant. Loss ([6]; 1000 mg/kg bw/d, Total): 7
Pre-Implant. Loss ([6]; 1000 mg/kg bw/d, Total): 13
Resorptions, Early ([6]; 1000 mg/kg bw/d, Total): 7
Resorptions, Late ([6]; 1000 mg/kg bw/d, Total): 0
Viable Fetuses ([6]; 1000 mg/kg bw/d, Total): 328
malformations, fetuses (litters) ([6]; 1000 mg/kg bw/day): 1(1)
visceral malformations, fetuses (litters) ([6]; 1000 mg/kg bw/day): 1(1)
females with rales 1 h following dose ([6]; 1000 mg/kg bw/day, GD 8–17): 6
females with salivation at time of dose ([6]; 1000 mg/kg bw/day, GD 12–16): 4
mean maternal body weight loss ([6]; 1000 mg/kg bw/day, Gestation Day 8–9): 2 g
external malformations ([6]; test article-treated groups): no external malformations observed
